EBI2 antag = EBI2 receptor antagonists, beta-arrestin recruitment, primary screen, cell-based, luminescence, 7a,25-OHC stimulation, uHTS; AID 651636, 2012; 360,000 compounds, 0.81% hits; 7a,25-OHC stimulated; inhibition, % at 5 µM; in the data active = inhibition above about 38%;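 also: enzyme fragment complementation signal reports receptor beta-arrestin coupling in cells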
Target sequence (P32249 whole entry, looked up, the tested form may be a part): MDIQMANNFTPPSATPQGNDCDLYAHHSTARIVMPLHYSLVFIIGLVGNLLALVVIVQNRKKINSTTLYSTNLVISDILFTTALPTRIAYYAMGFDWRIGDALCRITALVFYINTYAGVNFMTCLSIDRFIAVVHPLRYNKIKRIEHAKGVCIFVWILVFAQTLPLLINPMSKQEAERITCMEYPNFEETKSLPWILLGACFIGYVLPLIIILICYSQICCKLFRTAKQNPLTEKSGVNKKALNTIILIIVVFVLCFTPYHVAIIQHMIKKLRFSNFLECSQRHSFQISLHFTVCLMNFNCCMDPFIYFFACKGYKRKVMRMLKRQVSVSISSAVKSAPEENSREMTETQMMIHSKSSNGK
CCR6 antagonist = CCR6 receptor antagonists, primary screen, cell-based, CHO-K1, luminescence, beta-arrestin, uHTS; C-C chemokine receptor type 6 (Homo sapiens), P51684; CHO-K1 CCR6 PathHunter beta-arrestin, CCL20-stimulated; inhibition, % at 20 µM; 340,000 compounds, 0.49% hits; AID 493098, 2011;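 active = compounds whose inhibition of the agonist-driven luminescence signal at 20 µM reaches about 50%, limit read from the data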;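 also: cells stimulated with CCL20 at 14 nM final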
APJ agonist = agonists of human apelin receptor APJ, primary screen, CHO-K1 cells, PathHunter beta-arrestin, luminescence; activation, % at 20 µM; 0% DMSO wells, 100% apelin; P35414; 330,000 compounds, 0.11% hits;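 active = activation more than six SD over the plate average, tested at 20 µM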
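Test system: CHO-K1 APJ beta-arrestin complementation cell line. Amount: cell density 1000 per well. Controls: DMSO negative, 10 nM Apelin-13 positive. Signal: luminescent beta-gal fragment complementation, chemiluminescent substrate. Read-out basis: agonist-driven arrestin binding to APJ. Timing: compound stimulation 90 min at 25 °C, detection 60 min.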
APJ antagonist = antagonists of human apelin receptor APJ, primary screen, CHO-K1 cells, beta-arrestin complementation, luminescence. P35414. inhibition, % at 20 µM. 330,000 compounds, 0.32% hits. AID 2521, 2010;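 active = inhibition above about 40% at 20 µM, limit read from the data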;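 also: cells challenged with 10 nM apelin-13 agonist together with compound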
CXCR6 block = CXCR6 receptor inhibitors, primary screen, cell-based, beta-arrestin, luminescence, CHO-K1 PathHunter, 1536-well; C-X-C chemokine receptor type 6 (Homo sapiens), O00574; 360,000 compounds, 0.36% hits; inhibition, % at 20 µM; in the data active = inhibition above about 34%, passing the limit was not always enough;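 also: antagonist mode with CXCL16 agonist at 10 nM final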
Target sequence (O00574 whole entry, looked up): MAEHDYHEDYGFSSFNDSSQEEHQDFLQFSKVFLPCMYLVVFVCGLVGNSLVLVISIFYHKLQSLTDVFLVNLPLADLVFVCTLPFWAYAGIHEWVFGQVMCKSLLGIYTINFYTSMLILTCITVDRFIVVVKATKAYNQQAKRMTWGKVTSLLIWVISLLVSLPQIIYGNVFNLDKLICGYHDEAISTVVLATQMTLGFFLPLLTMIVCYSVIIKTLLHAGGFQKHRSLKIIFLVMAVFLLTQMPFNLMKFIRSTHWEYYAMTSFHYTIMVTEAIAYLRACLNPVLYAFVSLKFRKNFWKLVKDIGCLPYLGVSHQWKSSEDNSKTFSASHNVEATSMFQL
Beta2AR agonist = beta2AR agonists driving receptor internalization, primary screen, cell-based, FAP fluorogen, flow cytometry. Beta-2 adrenergic receptor (Homo sapiens), P07550. Am2.2-beta2AR cells. response, % (test concentration not listed). 340,000 compounds, 0.43% hits. AID 504454, 2011;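 active = response above a set limit, near 3 SD of response in nonfluorescent compounds, cut at about 42% in these data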
B2AR ag CP1 = beta2AR agonists via receptor internalization, confirmation, cell-based, FAP fluorogen, flow cytometry, single point, cherry pick 1; percent response (surface receptor), % at 10 µM; Am2.2-beta2AR cells, FAP surface receptor; active compounds read low; AID 540358, 2011; 1,100 compounds, 25% hits; shares compounds with Beta2AR agonist;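 active = surface receptor percent response at or below 58%, roughly 3 SD from nonfluorescent compounds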
FAP fluor counter = fluorescence artifact in beta-2AR agonist FAP counterscreen | shares compounds with Beta2AR agonist | Am2.2 cells, FAP fluorogen flow cytometry; active compounds read low | calls only at 10 µM | 1,100 tested, under 10 active | AID 588765;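 active = percent response below a set limit in fluorescence channel 1 and below 50% in channel 8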
Large screens that a line does not name were inactive (follow-up assays come after a bar, where shown). In the library only some 1.8% were active in any assay of this set; here they are far more common.

N#CC(C(=S)Nc1ccccc1)c1nc2ccccc2[nH]1 (centres undefined)	none | B2AR ag CP1 inactive | FAP fluor counter inactive
Cc1ccsc1C(=O)N1CCC1(C)C(=O)NS(=O)(=O)c1ccccc1C(F)(F)F (centres undefined)	none (no result: CCR6 antagonist, APJ agonist, APJ antagonist, Beta2AR agonist)
COc1ccc([C@H]2CC(=O)C=C(c3ccc(O)cc3)C2)cc1OC	none
COc1cccc2sc(NN)nc12	none
CCOc1ccc(NC(=O)Nc2ccc3c(c2)nnn3C)cc1	Beta2AR agonist 59.9 | B2AR ag CP1 inactive | FAP fluor counter inactive
COc1ccc(NS(=O)(=O)c2cccs2)cc1S(=O)(=O)N1CCCCC1	none
O=C(NCCN1CCCCC1)c1cccc2c1C(=O)c1ccc(N3CCCC3)cc1S2(=O)=O	none
C/C(=N\NC(=O)C(c1ccccc1)c1ccccc1)c1ccc(O)cc1	none
O=C(NCC(c1ccco1)N1CCN(c2ccc(F)cc2)CC1)C(=O)NC1CC1 (centres undefined)	none
Cc1ccc(Cn2c(N)c(S(=O)(=O)c3cccs3)c3nc4ccccc4nc32)cc1	Beta2AR agonist 52.2 | B2AR ag CP1 inactive | FAP fluor counter inactive
CN(C)S(=O)(=O)c1ccc(NC(=O)COc2cccc3c2OC(C)(C)C3)cc1	none
O=C(Cc1ccc(Cl)cc1)Nc1ccccc1C(=O)N1CCCCC1	none
COc1ccc(NC(=O)C2CCN(S(=O)(=O)c3ccc(Cl)c(C(F)(F)F)c3)CC2)cn1	none (no result: CCR6 antagonist, APJ agonist, APJ antagonist, Beta2AR agonist)
CCCC[C@@H]1CNC(=O)C(=O)N1CCc1cccc2ccccc12	none (no result: EBI2 antag, CCR6 antagonist, CXCR6 block, Beta2AR agonist)
CCCCN(CCCC)c1nc(OC)nc(-n2nnc(C(C)=O)c2C)n1	Beta2AR agonist 73 | B2AR ag CP1 25 | FAP fluor counter inactive
Cc1cccc(CN2CCC(Oc3ccc(C(=O)N4CCCCC4)cc3)CC2)c1	none | B2AR ag CP1 inactive | FAP fluor counter inactive
O=C1C(c2ccccc2)C2C=CC(C2)N1O (centres undefined)	none (no result: APJ agonist, APJ antagonist)
Cc1cc(C)cc(-n2c(N)c(C(=O)Nc3c(C)n(C)n(-c4ccccc4)c3=O)c3nc4ccccc4nc32)c1	none
Cc1ccc(C)c(NC(=S)c2ccccn2)c1	none | B2AR ag CP1 inactive | FAP fluor counter inactive
COc1cccc(C(=O)O)c1OS(=O)(=O)c1ccc(C)cc1	none (no result: CCR6 antagonist, APJ agonist, APJ antagonist, Beta2AR agonist)
CCCN(CCC)S(=O)(=O)c1ccc(Cl)c([N+](=O)[O-])c1	Beta2AR agonist 43.6 | B2AR ag CP1 inactive | FAP fluor counter inactive
CC(C)c1ccc(NC(=O)C(c2ccc3c(c2)OCO3)N2CCC3(CC2)OCCO3)cc1 (centres undefined)	none | B2AR ag CP1 inactive | FAP fluor counter inactive
COc1ccccc1-c1cccc(-c2nc(C(=O)Nc3nccs3)cc3c2[C@@H](CCO)N(C(=O)CC2CC2)C3)c1	none (no result: CCR6 antagonist, APJ agonist, APJ antagonist, Beta2AR agonist)
CCN(CC)C(=O)c1sc2[nH]c(=S)n(-c3ccccc3)c(=O)c2c1C	none
CC(NC(=O)CSc1ncn[nH]1)c1ccc(Cl)cc1Cl (centres undefined)	none
CCCC(=O)N1CCCC(c2cc(C(=O)NCc3ccc(F)cc3)no2)C1 (centres undefined)	none (no result: CCR6 antagonist, APJ agonist, APJ antagonist, Beta2AR agonist)
O=C(Nc1ccc(S(=O)(=O)Nc2nccs2)cc1)c1cccc(N2C(=O)c3ccccc3C2=O)c1	none | B2AR ag CP1 inactive | FAP fluor counter inactive
O=[N+]([O-])c1ccc(-c2cn(-c3ccc(Cl)cc3)cn2)cc1	none (no result: CCR6 antagonist, APJ agonist, APJ antagonist, Beta2AR agonist)
CC(C)NC(=S)N/N=C1\CCCCc2ccccc21	none
O=C1C2CC=CCC2C(=O)N1Cc1ccccc1 (centres undefined)	none
CCCOc1ccc(-c2nnn(CC(=O)Nc3cccc(C(=O)OC)c3)n2)cc1	none | B2AR ag CP1 inactive | FAP fluor counter inactive
O=C(NCCCN1CCN(CCCNC(=O)c2ccc3c(c2)OCO3)CC1)c1ccc2c(c1)OCO2	none | B2AR ag CP1 inactive | FAP fluor counter inactive
CCCNC(C)C(=O)Nc1ccccc1C (centres undefined)	none | B2AR ag CP1 inactive | FAP fluor counter inactive
CCOC(=O)c1[nH]ncc1CN1CCCC(C(=O)c2ccc(OC)c(OC)c2)C1 (centres undefined)	Beta2AR agonist 47.1 | B2AR ag CP1 inactive | FAP fluor counter inactive
O=C(Nc1ccc2oc(-c3ccncc3)nc2c1)c1ccc2c(c1)OCCO2	Beta2AR agonist 73 | B2AR ag CP1 inactive | FAP fluor counter inactive
COc1ccc(-n2c(SCC(N)=O)nnc2-c2ccc(NS(=O)(=O)c3ccc(C)cc3)cc2)cc1	Beta2AR agonist 55.4 | B2AR ag CP1 inactive | FAP fluor counter inactive
Cc1onc(-c2ccccc2)c1C(=O)NNC(=S)NC(=O)/C=C/c1ccccc1	none
Cc1cc(-c2ccccc2)nc(SCC(=O)N2CCCC2)n1	none | B2AR ag CP1 inactive | FAP fluor counter inactive
COc1ccccc1C(=O)Nc1ccc2oc(-c3ccc(F)cc3)nc2c1	none | B2AR ag CP1 inactive | FAP fluor counter inactive
Cc1cc(C(=O)NNC(=O)c2cccs2)c(C)o1	none
CCOC(=O)c1c(-c2ccccc2)oc2ccc(O)c(CN3CCCC3)c12	Beta2AR agonist 95 | B2AR ag CP1 inactive | FAP fluor counter inactive
CCOCCCNC(=O)c1cc(-c2cccnc2)nc2ccc(S(=O)(=O)N3CCC(C)CC3)cc12	Beta2AR agonist 59 | B2AR ag CP1 57 | FAP fluor counter inactive
CCC(=O)Nc1cc(-c2nn(C)c(=O)c3ccccc23)ccc1OC	none
CC1CN(c2ccc([N+](=O)[O-])c(NCCOc3ccccc3)c2)CC(C)N1 (centres undefined)	none
Cc1cc(OCC(=O)Nc2cc(-c3nn4c(C)nnc4s3)ccc2C)ccc1Cl	Beta2AR agonist 79.0 | B2AR ag CP1 inactive | FAP fluor counter inactive
CC#CCN1c2ccccc2[C@]23C[C@@H](C(=O)OC)N(C(=O)NC4CCCCC4)C2=NC(C(=O)OC)=C(C(=O)OC)[C@H]13	none
CSc1ccc(CN2CCC(C)(Oc3ccc(F)cc3)C2)cc1 (centres undefined)	none (no result: CCR6 antagonist, APJ agonist, APJ antagonist, Beta2AR agonist)
Cc1cc(S(=O)(=O)NCc2ccccc2)ccc1OCC(=O)N1CCCC1	none
O=C(CN1CCN(Cc2ccccc2)CC1)Nc1ccc(N2CCOCC2)cc1	Beta2AR agonist 50 | B2AR ag CP1 inactive | FAP fluor counter inactive
C[N+](C)(CC#Cc1ccccc1)CC(=O)c1ccccc1	none
NC(=O)c1ccc(/C=N/O)[n+](Cc2ccccc2)c1	none

Bioassay records (PubChem)
